The array DNA melting data of Ke et al. (doi:10.1101/2024.01.08.574731)

What was measured:
[1] = melting temperature; fluorescence melt of hairpins on a sequencing array, two-state fit, raised by 9.35 °C to match UV melts; settings: sodium 0.088 M
How it was run: (§1)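 To match UV melts, fitted temperatures were raised by 9.35 °C. These fits were bootstrapped two-state models that gave melting temperature and folding enthalpy, combined by inverse variance over four replicates. The input was normalised Cy3 fluorescence of library hairpins with annealed Cy3 and quencher oligos on a sequenced MiSeq flow cell, imaged in 50 mM Na-HEPES pH 8.0, 25 mM NaCl in 2.5 °C steps up to 60 °C.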

[2] = folding enthalpy; higher = less favourable; fluorescence melt of hairpins on a sequencing array, two-state fit; settings: sodium 0.088 M
How it was run: as §1

Row | Sequence | Tm [1] | folding enthalpy [2]
1 | GGAGCAGGAAACTGCTTC (.(((((....))))).) | 51.7 °C | -26.4 kcal/mol
2 | GGAGCAGGAAACTGTTCC (((.(((....))).))) | 48 °C | -29.5 kcal/mol
3 | GGAGCCGAAAGGCAATCC ((((((....)))..))) | 38 °C | -11.2 kcal/mol
4 | GGAGCCGAAAGGCACTCC ((((((....)))..))) | 39.9 °C | -11.1 kcal/mol
5 | GGAGCCGAAAGGCAGTCC ((((((....)))..))) | 36.1 °C | -13.2 kcal/mol
6 | GGAGCCGAAAGGCGATCC ((((((....)))..))) | 51.6 °C | -9.49 kcal/mol
7 | GGAGCCGAAAGGCGTTCC ((((((....)))..))) | 40 °C | -10.1 kcal/mol
8 | GGAGCGGGAAACCGCTTC (.(((((....))))).) | 58.2 °C | -16.6 kcal/mol
9 | GGAGCTCGAAAGAGTTCC (((.(((....))).))) | 57.4 °C | -42.9 kcal/mol
10 | GGAGCTGGAAACGGCTCC (((((.(....).))))) | 59.9 °C | -48.2 kcal/mol
11 | GGAGGACGAAAGTCTCC (((.(((....)))))) | 50.5 °C | -22.6 kcal/mol
12 | GGAGGAGAAATCCTCC ((((((....)))))) | 54.4 °C | -40.8 kcal/mol
13 | GGAGGCGAAAGCCATCC ((((((....))).))) | 49.4 °C | -14.7 kcal/mol
14 | GGAGGCGAAAGCCCTCC ((((((....))).))) | 61.1 °C | -18.1 kcal/mol
15 | GGAGGCGAAAGCCGATCC ((((((....)))..))) | 51.8 °C | -9.71 kcal/mol
16 | GGAGGCGAAAGCCGTCC ((((((....))).))) | 52.9 °C | -9.55 kcal/mol
17 | GGAGGCGAAAGCCTGTCC ((((((....)))..))) | 38 °C | -8.31 kcal/mol
18 | GGAGGCGAAAGCCTTCC ((((((....))).))) | 57.9 °C | -13.5 kcal/mol
19 | GGAGGCGGAAACACCTCC (((((.(....).))))) | 50.1 °C | -39.4 kcal/mol
20 | GGAGGCGGAAACGCCCCC ((.((((....)))).)) | 56.4 °C | -14.8 kcal/mol
21 | GGAGGGACGAAAGTCTCC (((..(((....)))))) | 39.2 °C | -13.4 kcal/mol
22 | GGAGGGCGAAAGCCGTCC (((.(((....))).))) | 67 °C | -21 kcal/mol
23 | GGAGGGGCGAAAGCCTCC (((..(((....)))))) | 44.8 °C | -13.4 kcal/mol

Row | Sequence | Tm [1] | folding enthalpy [2]
24 | GGAGGGGGAAACCCTTCC (((.(((....))).))) | 49.2 °C | -25.7 kcal/mol
25 | GGAGGGGGAAACTCCTCC (((((.(....).))))) | 53.8 °C | -32.6 kcal/mol
26 | GGAGGTCGAAAGACTCC (((.(((....)))))) | 51.1 °C | -21.3 kcal/mol
27 | GGAGGTGAAAACCTCC ((((((....)))))) | 66.2 °C | -33.8 kcal/mol
28 | GGAGGTGGAAACGTCTCC ((((..(....)..)))) | 35.9 °C | -18.4 kcal/mol
29 | GGAGTAGGAAACTACTTC (.(((((....))))).) | 44.4 °C | -29.2 kcal/mol
30 | GGAGTATCGAAAGATTCC (((..(((....)))))) | 26.6 °C | -13.1 kcal/mol
31 | GGAGTCGAAAGACTGTCC ((((((....)))..))) | 35.2 °C | -12.1 kcal/mol
32 | GGAGTGGGAAACCATTCC (((.(((....))).))) | 46 °C | -31 kcal/mol
33 | GGAGTTCGAAAGAAATCC (((.(((....))).))) | 49.2 °C | -33.8 kcal/mol
34 | GGAGTTGAAAAACTCC ((((((....)))))) | 55.7 °C | -36.2 kcal/mol
35 | GGAGTTGGAAACAACTTC (.(((((....))))).) | 47.5 °C | -31.1 kcal/mol
36 | GGATAATCGAAAGATTCC (((..(((....)))))) | 27.6 °C | -14 kcal/mol
37 | GGATACCGAAAGGTTTCC (((.(((....))).))) | 50.2 °C | -37.6 kcal/mol
38 | GGATACGAAAGTAGTTCC ((((((....)))..))) | 25 °C | -9.9 kcal/mol
39 | GGATACGAAAGTATCC ((((((....)))))) | 66 °C | -39.1 kcal/mol
40 | GGATACGAAAGTATGTCC ((((((....)))..))) | 30.1 °C | -12.5 kcal/mol
41 | GGATACGGAAACGCATCC ((((.((....)).)))) | 45.5 °C | -29.1 kcal/mol
42 | GGATACGGAAACGTACCC ((.((((....)))).)) | 43.3 °C | -21.1 kcal/mol
43 | GGATAGAAATATCC (((((....))))) | 36 °C | -17.5 kcal/mol
44 | GGATAGACGAAAGTCTCC (((..(((....)))))) | 33.6 °C | -14.6 kcal/mol
45 | GGATAGGGAAACCTACCC ((.((((....)))).)) | 35.2 °C | -21.9 kcal/mol
46 | GGATAGGGAAACCTATTC (.(((((....))))).) | 34.9 °C | -29.4 kcal/mol
